ChEMBL document CHEMBL3585321, “Synthesis and antimicrobial activity of chloramphenicol-polyamine conjugates” (Bioorg Med Chem, 2015)
The source made the active and inactive calls. No cut-off for these calls is given here.

Legend:
Escherichia coli [1] = test: Antibacterial activity against Escherichia coli lacking chromosomal rrn alleles and containing pKK35 plasmids possessing 23S rRNA A2058G mutant assessed as inhibition of bacterial growth; format: functional, organism-based
[2] = Inhibition of Escherichia coli K-12 70S ribosome poly(U)-programmed ribosome (complex C) bearing tRNAPhe at E-site and Ac[3H]Phe-tRNA at P-site assessed as reduction in peptide bond formation using puromycin(S) substrate
Escherichia coli [3] = test: Antibacterial activity against wild type Escherichia coli K-12 assessed as inhibition of bacterial growth at antibacterial IC50 level in presence of 10 times IC50 levels of putrescine; format: functional, organism-based
Outline: (§1)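 Cells started at A560 0.020 in M9 medium with drug at its own growth IC50, alone or with putrescine, spermidine or spermine at 10×IC50. Cultures run until the drug-free control reached A560 0.800. Growth given as percent of control optical density. At least three experiments, two replicates each, mean±SD, p<0.05.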

Staphylococcus aureus [4] = test: Antibacterial activity against wild type Staphylococcus aureus assessed as inhibition of bacterial growth; format: functional, organism-based
Escherichia coli [5] = test: Antibacterial activity against wild type Escherichia coli K-12 assessed as inhibition of bacterial growth at antibacterial IC50 level in presence of 10 times IC50 levels of spermine; format: functional, organism-based; outline: as §1
Staphylococcus aureus [6] = test: Antibacterial activity against methicillin-resistant Staphylococcus aureus GRE2372 assessed as inhibition of bacterial growth; format: functional, organism-based
Escherichia coli [7] = test: Activity of Escherichia coli chloramphenicol acetyltransferase assessed as coenzyme A formation using acetyl coenzyme A at 0.154 mM
Staphylococcus aureus [8] = test: Antibacterial activity against wild type Staphylococcus aureus assessed as inhibition of bacterial growth at antibacterial IC50 level in presence of 10 times IC50 levels of putrescine; format: functional, organism-based; outline: as §1
Escherichia coli [9] = test: Antibacterial activity against Escherichia coli Rosetta(DE3) containing rare tRNA genes and chloramphenicol resistant gene in pLysS plasmid assessed as inhibition of bacterial growth; format: functional, organism-based
Outline: (§2)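 IC50 from bacterial cultures grown in LB medium without drug or with drug across a range of concentrations, reported in μM. Three independent experiments, each with two replicates, given as mean±SD.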

Escherichia coli [10] = test: Antibacterial activity against Escherichia coli lacking chromosomal rrn alleles and containing pKK35 plasmids possessing 23S rRNA A2503C mutant assessed as inhibition of bacterial growth; format: functional, organism-based
Staphylococcus aureus [11] = test: Antibacterial activity against wild type Staphylococcus aureus assessed as inhibition of bacterial growth at antibacterial IC50 level in presence of 10 times IC50 levels of spermidine; format: functional, organism-based; outline: as §1
Escherichia coli [12] = test: Antibacterial activity against wild type Escherichia coli K-12 assessed as inhibition of bacterial growth; format: functional, organism-based
Staphylococcus aureus [13] = test: Antibacterial activity against wild type Staphylococcus aureus assessed as inhibition of bacterial growth at antibacterial IC50 level in presence of 10 times IC50 levels of spermine; format: functional, organism-based; outline: as §1
Escherichia coli [14] = test: Antibacterial activity against Escherichia coli BL21(DE3) expressing delta-tolC gene assessed as inhibition of bacterial growth; format: functional, organism-based; outline: as §2
Staphylococcus aureus [15] = test: Antibacterial activity against methicillin-resistant Staphylococcus aureus GRE2272 assessed as inhibition of bacterial growth; format: functional, organism-based
Escherichia coli [16] = test: Potency index, ratio of IC50 against wild type Escherichia coli K-12 to IC50 against Escherichia coli BL21(DE3) expressing delta-tolC gene; format: functional
Staphylococcus aureus [17] = test: Antibacterial activity against methicillin-resistant Staphylococcus aureus GRE2691 assessed as inhibition of bacterial growth; format: functional, organism-based
Escherichia coli [18] = test: Antibacterial activity against wild type Escherichia coli K-12 assessed as inhibition of bacterial growth at antibacterial IC50 level in presence of 10 times IC50 levels of spermidine; format: functional, organism-based; outline: as §1
Escherichia coli [19] = test: Ratio of Vmax to Km for Escherichia coli chloramphenicol acetyltransferase assessed as coenzyme A formation using acetyl coenzyme A at 0.154 mM
Escherichia coli K-12 [20] = test: Drug level in Escherichia coli K-12 at 9.4 uM by RP-HPLC method; format: ADME, organism-based; details: in vivo
Escherichia coli [21] = test: Reduction in spermidine content in Escherichia coli K-12 at 9.4 uM by UV and mass spectrometry (reference value: 1.63 +/- 0.5 umol/g w.w); format: functional
Escherichia coli [22] = test: Reduction in protein content in Escherichia coli K-12 at 9.4 uM (reference value: 57 +/- 6.35 mg/g w.w); format: functional
Escherichia coli K-12 [23] = test: Drug metabolism in Escherichia coli K-12 assessed as N8,N8-dibenzylspermidine formation at 9.4 uM by RP-HPLC method; format: ADME, organism-based; details: escherichia coli k-12, in vivo
Outline: (§3)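 Washed cells homogenized in 0.6 M HClO4 and centrifuged. Supernatant checked by RP-HPLC for released N8,N8-dibenzylspermidine.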

Escherichia coli [24] = test: Reduction in spermidine content in Escherichia coli K-12 at 9.4 uM after 3 hrs by UV and mass spectrometry; format: functional; details: K-12, 3 h
Escherichia coli [25] = test: Reduction in putrescine content in Escherichia coli K-12 at 9.4 uM after 3 hrs by UV and mass spectrometry; format: functional; details: K-12, 3 h
Escherichia coli [26] = test: Reduction in putrescine content in Escherichia coli K-12 at 9.4 uM by UV and mass spectrometry (reference value: 7.6 +/- 1.2 umol/g w.w); format: functional
Escherichia coli K-12 [27] = test: Drug metabolism in Escherichia coli K-12 assessed as N8,N8-dibenzylspermidine formation at 35.5 uM by RP-HPLC method; format: ADME, organism-based; details: escherichia coli k-12, in vivo; outline: as §3
Escherichia coli [28] = test: Reduction in putrescine content in Escherichia coli K-12 at 35.5 uM by UV and mass spectrometry (reference value: 7.6 +/- 1.2 umol/g w.w); format: functional
Escherichia coli [29] = test: Reduction in spermidine content in Escherichia coli K-12 at 35.5 uM after 3 hrs by UV and mass spectrometry; format: functional; details: K-12, 3 h
Escherichia coli [30] = test: Reduction in putrescine content in Escherichia coli K-12 at 35.5 uM after 3 hrs by UV and mass spectrometry; format: functional; details: K-12, 3 h
Escherichia coli [31] = test: Reduction in spermidine content in Escherichia coli K-12 at 35.5 uM by UV and mass spectrometry (reference value: 1.63 +/- 0.5 umol/g w.w); format: functional
Escherichia coli K-12 [32] = test: Drug level in Escherichia coli K-12 at 35.5 uM by RP-HPLC method; format: ADME, organism-based; details: in vivo
Escherichia coli [33] = test: Reduction in protein content in Escherichia coli K-12 at 35.5 uM (reference value: 57 +/- 6.35 mg/g w.w); format: functional

| Compound | IC50 (Escherichia coli [1]) [µM] | Ki [2] [nM] | growth inhibition (GI) (Escherichia coli [3]) | IC50 (Staphylococcus aureus [4]) [µM] | growth inhibition (GI) (Escherichia coli [5]) | IC50 (Staphylococcus aureus [6]) [µM] | Km (Escherichia coli [7]) [µM] | Vmax (Escherichia coli [7]) [µM/min] | growth inhibition (GI) (Staphylococcus aureus [8]) | IC50 (Escherichia coli [9]) [µM] | IC50 (Escherichia coli [10]) [µM] | growth inhibition (GI) (Staphylococcus aureus [11]) | IC50 (Escherichia coli [12]) [µM] | growth inhibition (GI) (Staphylococcus aureus [13]) | IC50 (Escherichia coli [14]) [µM] | IC50 (Staphylococcus aureus [15]) [µM] | IC50 (Staphylococcus aureus [17]) [µM] | growth inhibition (GI) (Escherichia coli [18]) | Vmax/Km (Escherichia coli [19]) [min⁻¹] | further results |
| --- | --- | --- | --- | --- | --- | --- | --- | --- | --- | --- | --- | --- | --- | --- | --- | --- | --- | --- | --- | --- |
| O=C(N[C@H](CO)[C@H](O)c1ccc([N+](=O)[O-])cc1)C(Cl)Cl [CHLORAMPHENICOL] | 15.5 | 880 | Active | 3.1 | Active | 6 | 59.3 | 8.23 | Active | 110 | 24.7 | Active | 6.2 | Active | 2 | 8 | 14.5 | Active | 0.139 | Ratio IC50 (Escherichia coli [16]): 3 |
| NCCCN(CCCCN(Cc1ccccc1)Cc1ccccc1)C(=O)CCC(=O)N[C@H](CO)[C@H](O)c1ccc([N+](=O)[O-])cc1 | 9.4 | – | – | 4.7 | – | 9 | – | – | – | 19 | 9.4 | – | 9.4 | – | 9 | 7 | 10 | – | – | Drug uptake (Escherichia coli K-12 [20]): 1.06 µM; Activity (Escherichia coli [21]): 0.47 µmol/g; Activity (Escherichia coli [22]): 13.1 mg/g; Drug metabolism (Escherichia coli K-12 [23]): metabolite_notdetected; inhibition at 9.4 µM (Escherichia coli [24]): 80%; inhibition at 9.4 µM (Escherichia coli [25]): 75%; Activity (Escherichia coli [26]): 1.14 µmol/g |
| O=C(CCC(=O)N[C@H](CO)[C@H](O)c1ccc([N+](=O)[O-])cc1)NCCCNCCCCN(Cc1ccccc1)Cc1ccccc1 | 32.3 | 600 | inactive | 13.7 | inactive | > 100 | 53.5 | 4.56 | inactive | 42.5 | 37.1 | inactive | 35.5 | inactive | 33.4 | > 100 | > 200 | inactive | 0.085 | Drug metabolism (Escherichia coli K-12 [27]): metabolite_notdetected; Activity (Escherichia coli [28]): 0.46 µmol/g; inhibition at 35.5 µM (Escherichia coli [29]): 95%; inhibition at 35.5 µM (Escherichia coli [30]): 90%; Activity (Escherichia coli [31]): 0.35 µmol/g; Drug uptake (Escherichia coli K-12 [32]): 3.96 µM; Activity (Escherichia coli [33]): 21.8 mg/g |
